Reference: ChEMBL document CHEMBL4184148 (Bioorg Med Chem Lett, 2017)

What was measured:
[1] = target: Activin receptor type-2B (Homo sapiens) (UniProt Q13705); experiment: Binding affinity to wild-type human ACVR2B (H169 to D504 residues) expressed in Escherichia coli BL21 at 1 uM by Kinomescan method relative to control
[2] = target: Tyrosine-protein kinase HCK (Homo sapiens) (UniProt P08631); experiment: Binding affinity to wild-type human full length HCK (M22 to P526 residues) expressed in Escherichia coli BL21 at 1 uM by Kinomescan method relative to control
Outline: (§1)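 Run as one kinome-wide competition binding panel with each compound at a single fixed concentration. Results were plotted as a kinome-wide selectivity map.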

[3] = target: Serine/threonine-protein kinase 33 (Homo sapiens) (UniProt Q9BYT3); experiment: Binding affinity to wild-type human full length STK33 (M1 to L514 residues) expressed in Escherichia coli BL21 at 1 uM by Kinomescan method relative to control
Outline: (§2)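 Kinome-wide competition binding panel run by an outside provider, with each compound tested at a single concentration. Activity is read against the kinase panel.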

[4] = target: Discoidin domain-containing receptor 2 (Homo sapiens) (UniProt Q16832); experiment: Binding affinity to wild-type human partial length DDR2 (V555 to E855 residues) expressed in HEK293 cells at 1 uM by Kinomescan method relative to control; type: cell-based
[5] = target: Serine/threonine-protein kinase 17B (Homo sapiens) (UniProt O94768); experiment: Binding affinity to wild-type human full length DRAK2 (M1 to C372 residues) expressed in Escherichia coli BL21 at 1 uM by Kinomescan method relative to control; outline: as §1
[6] = target: Tyrosine-protein kinase Lyn (Homo sapiens) (UniProt P07948); experiment: Binding affinity to wild-type human partial length LYN (C219 to Q511 residues) expressed in Escherichia coli BL21 at 1 uM by Kinomescan method relative to control
Sequence of Tyrosine-protein kinase Lyn (Homo sapiens) (P07948 2-512 limits assumed): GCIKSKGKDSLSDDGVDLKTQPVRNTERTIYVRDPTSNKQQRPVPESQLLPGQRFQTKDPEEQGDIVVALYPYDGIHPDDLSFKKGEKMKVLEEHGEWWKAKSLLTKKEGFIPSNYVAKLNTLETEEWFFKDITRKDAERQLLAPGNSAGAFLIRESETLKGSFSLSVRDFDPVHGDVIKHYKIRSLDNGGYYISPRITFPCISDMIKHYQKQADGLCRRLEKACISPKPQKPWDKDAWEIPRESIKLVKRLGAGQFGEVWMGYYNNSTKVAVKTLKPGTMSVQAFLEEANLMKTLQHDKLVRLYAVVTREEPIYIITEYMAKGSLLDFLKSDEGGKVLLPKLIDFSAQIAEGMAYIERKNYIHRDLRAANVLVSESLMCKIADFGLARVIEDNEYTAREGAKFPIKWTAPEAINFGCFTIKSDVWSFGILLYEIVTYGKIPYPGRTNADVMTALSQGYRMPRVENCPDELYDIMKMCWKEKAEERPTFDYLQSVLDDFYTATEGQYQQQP

[7] = target: Dual specificity protein kinase CLK3 (Homo sapiens) (UniProt P49761); experiment: Binding affinity to wild-type human full length CLK3 (M1 to R490 residues) expressed in Escherichia coli BL21 at 1 uM by Kinomescan method relative to control; outline: as §1
Sequence of Dual specificity protein kinase CLK3 (Homo sapiens) (P49761 whole entry, looked up, the tested form may be a part): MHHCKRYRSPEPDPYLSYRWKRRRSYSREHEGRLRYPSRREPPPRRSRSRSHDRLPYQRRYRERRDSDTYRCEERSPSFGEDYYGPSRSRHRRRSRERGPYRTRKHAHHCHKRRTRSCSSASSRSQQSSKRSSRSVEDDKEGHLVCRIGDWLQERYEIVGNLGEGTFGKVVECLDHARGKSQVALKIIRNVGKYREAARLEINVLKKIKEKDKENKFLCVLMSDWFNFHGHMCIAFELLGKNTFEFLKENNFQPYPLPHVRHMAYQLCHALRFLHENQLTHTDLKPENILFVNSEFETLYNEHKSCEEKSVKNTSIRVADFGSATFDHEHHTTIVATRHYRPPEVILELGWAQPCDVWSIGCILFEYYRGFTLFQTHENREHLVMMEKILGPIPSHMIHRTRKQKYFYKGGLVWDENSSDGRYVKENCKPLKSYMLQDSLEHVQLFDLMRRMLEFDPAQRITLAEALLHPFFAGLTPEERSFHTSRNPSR

[8] = target: Calcium/calmodulin-dependent protein kinase type IV (Homo sapiens) (UniProt Q16566); experiment: Binding affinity to wild-type human partial length CAMK4 (A22 to A322 residues) expressed in Escherichia coli BL21 at 1 uM by Kinomescan method relative to control
[9] = test system: Serine/threonine-protein kinase B-raf (Homo sapiens), P15056 [V600E]; experiment: Binding affinity to human partial length BRAF V600E mutant (S429 to E741 residues) expressed in HEK293 cells at 1 uM by Kinomescan method relative to control; type: cell-based
[10] = target: Serine/threonine-protein kinase NIM1 (Homo sapiens) (UniProt Q8IY84); experiment: Binding affinity to wild-type human partial length NIM1 (Q44 to N355 residues) expressed in HEK293 cells at 1 uM by Kinomescan method relative to control; type: cell-based
[11] = test system: Receptor-type tyrosine-protein kinase FLT3 (Homo sapiens), P36888 [D835V]; experiment: Binding affinity to human partial length FLT3 D835V mutant (V592 to Y969 residues) expressed in Escherichia coli BL21 at 1 uM by Kinomescan method relative to control
[12] = test system: Phosphatidylinositol 4,5-bisphosphate 3-kinase catalytic subunit alpha isoform (Homo sapiens), P42336 [M1043I]; experiment: Binding affinity to human partial length PIK3CA M1043I mutant (R108 to N1068 residues) expressed in HEK293 cells at 1 uM by Kinomescan method relative to control; type: cell-based
[13] = target: Tyrosine-protein kinase receptor TYRO3 (Homo sapiens) (UniProt Q06418); experiment: Binding affinity to wild-type human partial length TYRO3 (S497 to T814 residues) expressed in Escherichia coli BL21 at 1 uM by Kinomescan method relative to control
[14] = target: Tyrosine-protein kinase FRK (Homo sapiens) (UniProt P42685); experiment: Binding affinity to wild-type human partial length FRK (A215 to F503 residues) expressed in Escherichia coli BL21 at 1 uM by Kinomescan method relative to control
Sequence of Tyrosine-protein kinase FRK (Homo sapiens) (P42685 whole entry, the tested form may be a part): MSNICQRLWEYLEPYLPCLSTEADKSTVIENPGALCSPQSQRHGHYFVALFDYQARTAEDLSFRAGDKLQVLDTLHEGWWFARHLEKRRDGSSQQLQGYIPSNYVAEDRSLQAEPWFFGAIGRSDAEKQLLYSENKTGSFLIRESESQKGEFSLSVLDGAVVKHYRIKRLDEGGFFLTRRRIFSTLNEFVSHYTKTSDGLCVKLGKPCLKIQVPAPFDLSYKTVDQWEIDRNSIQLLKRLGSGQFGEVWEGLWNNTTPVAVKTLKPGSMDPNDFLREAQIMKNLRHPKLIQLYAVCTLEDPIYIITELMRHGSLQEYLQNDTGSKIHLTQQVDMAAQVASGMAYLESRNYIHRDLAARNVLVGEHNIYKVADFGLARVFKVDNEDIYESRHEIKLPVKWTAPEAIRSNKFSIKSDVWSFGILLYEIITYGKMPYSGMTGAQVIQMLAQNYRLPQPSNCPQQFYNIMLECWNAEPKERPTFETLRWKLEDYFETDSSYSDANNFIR

[15] = target: Tyrosine-protein kinase Fyn (Homo sapiens) (UniProt P06241); experiment: Binding affinity to wild-type human partial length FYN (T243 to L534 residues) expressed in Escherichia coli BL21 at 1 uM by Kinomescan method relative to control
[16] = target: Dual specificity mitogen-activated protein kinase kinase 4 (Homo sapiens) (UniProt P45985); experiment: Binding affinity to wild-type human partial length MEK4 (S84 to D399 residues) expressed in HEK293 cells at 1 uM by Kinomescan method relative to control; type: cell-based
Sequence of Dual specificity mitogen-activated protein kinase kinase 4 (Homo sapiens) (P45985 whole entry, the tested form may be a part): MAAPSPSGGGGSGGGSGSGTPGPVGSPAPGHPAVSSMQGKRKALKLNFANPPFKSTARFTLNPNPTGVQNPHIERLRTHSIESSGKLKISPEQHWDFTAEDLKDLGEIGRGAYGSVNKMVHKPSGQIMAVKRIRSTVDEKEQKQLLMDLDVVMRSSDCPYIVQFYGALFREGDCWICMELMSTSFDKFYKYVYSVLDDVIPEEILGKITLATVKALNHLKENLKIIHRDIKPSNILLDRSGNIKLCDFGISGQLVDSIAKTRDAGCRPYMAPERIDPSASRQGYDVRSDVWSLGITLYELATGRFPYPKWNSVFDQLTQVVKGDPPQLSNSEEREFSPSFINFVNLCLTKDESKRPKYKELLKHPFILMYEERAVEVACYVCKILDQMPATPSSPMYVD

[17] = target: Serine/threonine-protein kinase MRCK gamma (Homo sapiens) (UniProt Q6DT37); experiment: Binding affinity to wild-type human partial length DMPK2 (S46 to S408 residues) expressed in Escherichia coli BL21 at 1 uM by Kinomescan method relative to control
[18] = target: Serine/threonine-protein kinase PAK 5 (Homo sapiens) (UniProt Q9P286); experiment: Binding affinity to wild-type human partial length PAK7 (Y400 to H719 residues) expressed in Escherichia coli BL21 at 1 uM by Kinomescan method relative to control
[19] = target: Hormonally up-regulated neu tumor-associated kinase (Homo sapiens) (UniProt P57058); experiment: Binding affinity to wild-type human partial length HUNK (A31 to K354 residues) expressed in Escherichia coli BL21 at 1 uM by Kinomescan method relative to control
[20] = target: Dual specificity mitogen-activated protein kinase kinase 5 (Homo sapiens) (UniProt Q13163); experiment: Binding affinity to wild-type human partial length MEK5 (L98 to P448 residues) expressed in HEK293 cells at 1 uM by Kinomescan method relative to control; type: cell-based
[21] = test system: Tyrosine-protein kinase ABL1 (Homo sapiens), P00519 [F317I]; experiment: Binding affinity to human phosphorylated ABL1 F317I mutant (S229 to K512 residues) expressed in HEK293 cells at 1 uM by Kinomescan method relative to control; type: cell-based
Sequence of Tyrosine-protein kinase ABL1 (Homo sapiens), P00519 [F317I] (P00519 whole entry F317I, the tested form may be a part): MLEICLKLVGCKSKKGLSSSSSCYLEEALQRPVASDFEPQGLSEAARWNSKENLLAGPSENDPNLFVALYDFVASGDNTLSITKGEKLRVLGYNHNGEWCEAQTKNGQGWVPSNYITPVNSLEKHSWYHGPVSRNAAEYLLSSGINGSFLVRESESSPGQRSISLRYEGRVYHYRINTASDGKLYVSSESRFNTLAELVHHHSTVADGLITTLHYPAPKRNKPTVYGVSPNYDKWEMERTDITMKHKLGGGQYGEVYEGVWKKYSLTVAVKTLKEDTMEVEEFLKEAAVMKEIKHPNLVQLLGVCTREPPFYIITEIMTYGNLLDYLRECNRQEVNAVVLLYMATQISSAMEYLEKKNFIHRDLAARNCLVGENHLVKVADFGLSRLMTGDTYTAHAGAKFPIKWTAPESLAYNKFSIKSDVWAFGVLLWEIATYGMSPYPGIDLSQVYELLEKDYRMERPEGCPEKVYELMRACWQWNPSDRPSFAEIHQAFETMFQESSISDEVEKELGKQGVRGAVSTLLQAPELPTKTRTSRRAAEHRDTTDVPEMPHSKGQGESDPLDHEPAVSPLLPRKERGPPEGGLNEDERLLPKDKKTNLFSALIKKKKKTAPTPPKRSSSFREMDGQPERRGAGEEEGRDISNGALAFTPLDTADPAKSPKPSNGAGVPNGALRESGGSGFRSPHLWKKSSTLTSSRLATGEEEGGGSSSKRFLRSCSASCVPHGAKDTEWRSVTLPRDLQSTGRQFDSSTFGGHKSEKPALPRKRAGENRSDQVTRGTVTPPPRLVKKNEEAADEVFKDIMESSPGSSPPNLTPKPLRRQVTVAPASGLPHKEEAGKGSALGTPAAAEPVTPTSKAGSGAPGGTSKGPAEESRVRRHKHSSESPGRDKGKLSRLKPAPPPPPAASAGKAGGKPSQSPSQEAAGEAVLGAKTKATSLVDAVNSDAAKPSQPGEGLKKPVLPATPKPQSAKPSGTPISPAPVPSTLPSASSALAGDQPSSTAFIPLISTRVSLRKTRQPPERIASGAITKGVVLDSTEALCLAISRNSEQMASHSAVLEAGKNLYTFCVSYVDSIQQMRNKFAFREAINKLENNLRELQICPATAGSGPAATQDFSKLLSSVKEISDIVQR

[22] = target: SRSF protein kinase 1 (Homo sapiens) (UniProt Q96SB4); experiment: Binding affinity to wild-type human full length SRPK1 (M1 to S655 residues) expressed in Escherichia coli BL21 at 1 uM by Kinomescan method relative to control; outline: as §2
Sequence of SRSF protein kinase 1 (Homo sapiens) (Q96SB4 whole entry, the tested form may be a part): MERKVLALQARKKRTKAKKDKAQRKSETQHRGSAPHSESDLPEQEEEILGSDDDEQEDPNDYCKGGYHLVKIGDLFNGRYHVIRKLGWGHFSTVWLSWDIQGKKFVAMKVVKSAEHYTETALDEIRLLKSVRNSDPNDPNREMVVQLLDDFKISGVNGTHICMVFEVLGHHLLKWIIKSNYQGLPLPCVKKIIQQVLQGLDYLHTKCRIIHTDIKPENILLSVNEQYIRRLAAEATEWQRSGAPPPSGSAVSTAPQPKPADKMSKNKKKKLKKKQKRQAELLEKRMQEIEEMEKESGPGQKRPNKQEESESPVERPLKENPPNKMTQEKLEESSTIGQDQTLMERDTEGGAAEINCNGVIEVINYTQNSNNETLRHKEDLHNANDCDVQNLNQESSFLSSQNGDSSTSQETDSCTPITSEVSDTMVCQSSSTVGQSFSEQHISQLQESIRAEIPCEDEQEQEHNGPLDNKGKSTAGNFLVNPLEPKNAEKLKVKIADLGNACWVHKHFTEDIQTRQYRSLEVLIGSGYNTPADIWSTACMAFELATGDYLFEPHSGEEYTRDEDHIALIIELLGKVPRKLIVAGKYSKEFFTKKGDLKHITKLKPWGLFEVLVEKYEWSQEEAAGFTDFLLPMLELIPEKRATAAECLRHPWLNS

[23] = target: Myotonin-protein kinase (Homo sapiens) (UniProt Q09013); experiment: Binding affinity to wild-type human partial length DMPK (V47 to V415 residues) expressed in Escherichia coli BL21 at 1 uM by Kinomescan method relative to control
[24] = target: Fibroblast growth factor receptor 2 (Homo sapiens) (UniProt P21802); experiment: Binding affinity to wild-type human partial length FGFR2 (D457 to E769 residues) expressed in Escherichia coli BL21 at 1 uM by Kinomescan method relative to control
Sequence of Fibroblast growth factor receptor 2 (Homo sapiens) (P21802 22-821 limits assumed): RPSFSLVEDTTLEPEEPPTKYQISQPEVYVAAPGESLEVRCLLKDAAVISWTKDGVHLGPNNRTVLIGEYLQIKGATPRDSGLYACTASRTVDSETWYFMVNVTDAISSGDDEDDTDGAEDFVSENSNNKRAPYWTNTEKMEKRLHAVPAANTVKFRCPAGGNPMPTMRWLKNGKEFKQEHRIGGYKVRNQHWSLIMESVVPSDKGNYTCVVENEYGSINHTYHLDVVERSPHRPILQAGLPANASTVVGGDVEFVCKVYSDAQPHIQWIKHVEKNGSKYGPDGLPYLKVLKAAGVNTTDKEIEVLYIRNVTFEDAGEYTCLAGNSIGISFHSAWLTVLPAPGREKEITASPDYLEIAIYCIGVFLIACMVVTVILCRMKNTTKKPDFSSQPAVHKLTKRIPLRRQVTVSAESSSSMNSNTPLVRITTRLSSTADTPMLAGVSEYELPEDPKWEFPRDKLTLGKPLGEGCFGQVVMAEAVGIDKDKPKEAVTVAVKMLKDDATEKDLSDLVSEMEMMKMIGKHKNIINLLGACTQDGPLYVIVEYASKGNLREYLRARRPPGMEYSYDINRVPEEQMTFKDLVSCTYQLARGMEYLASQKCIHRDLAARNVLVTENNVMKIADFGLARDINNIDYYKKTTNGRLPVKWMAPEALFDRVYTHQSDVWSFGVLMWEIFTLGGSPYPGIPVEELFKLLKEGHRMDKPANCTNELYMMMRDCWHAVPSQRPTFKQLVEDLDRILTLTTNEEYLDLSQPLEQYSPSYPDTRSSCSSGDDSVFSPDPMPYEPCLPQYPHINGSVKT

[25] = target: Serine/threonine-protein kinase PLK4 (Homo sapiens, UniProt O00444); experiment: Inhibition of GST-tagged human PLK4 (1 to 836 residues) by Lanthascreen binding assay

Sequence of Activin receptor type-2B (Homo sapiens) (Q13705 whole entry, the tested form may be a part): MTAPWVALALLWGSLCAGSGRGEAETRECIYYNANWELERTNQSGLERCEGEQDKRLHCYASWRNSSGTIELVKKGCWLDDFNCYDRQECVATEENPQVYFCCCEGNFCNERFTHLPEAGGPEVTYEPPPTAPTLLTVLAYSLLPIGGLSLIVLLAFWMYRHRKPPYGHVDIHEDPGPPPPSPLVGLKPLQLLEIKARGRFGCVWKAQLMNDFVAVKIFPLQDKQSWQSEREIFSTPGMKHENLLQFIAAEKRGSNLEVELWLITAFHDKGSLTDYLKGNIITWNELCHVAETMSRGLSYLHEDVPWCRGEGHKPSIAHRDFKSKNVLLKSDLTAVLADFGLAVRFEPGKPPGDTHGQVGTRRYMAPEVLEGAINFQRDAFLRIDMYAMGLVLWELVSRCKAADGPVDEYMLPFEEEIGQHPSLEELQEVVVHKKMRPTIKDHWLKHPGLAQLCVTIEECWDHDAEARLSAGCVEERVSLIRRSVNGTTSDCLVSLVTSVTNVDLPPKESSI

Row | Compound | Activity [1] | Activity [2] | Activity [3] | Activity [4] | Activity [5] | Activity [6] | Activity [7] | Activity [8] | Activity [9] | Activity [10] | Activity [11] | Activity [12] | Activity [13] | Activity [14] | Activity [15] | Activity [16] | Activity [17] | Activity [18] | Activity [19] | Activity [20] | further results
1 | CCC(=O)Nc1ccc(C(=O)Nc2ccc(Nc3ncc4c(n3)N(C)c3ccc(C)cc3C(=O)N4C)cc2)cc1 | 100% | 74% | 79% | 89% | 100% | 97% | 91% | 87% | 100% | 100% | 86% | 83% | 91% | 100% | 100% | 88% | 77% | 97% | 91% | 90% | Activity [21]: 63%; Activity [22]: 86%; Activity [23]: 100%; Activity [24]: 89%; IC50 [25]: 82 nM
2 | C=CC(=O)Nc1ccc(C(=O)Nc2ccc(Nc3ncc4c(n3)N(C)c3ccc(C)cc3C(=O)N4C)cc2)cc1 | 100% | 100% | 99% | 96% | 87% | 97% | 89% | 89% | 94% | 98% | 90% | 64% | 92% | 95% | 81% | 100% | 100% | 100% | 100% | 99% | Activity [21]: 100%; Activity [22]: 89%; Activity [23]: 96%; Activity [24]: 88%; IC50 [25]: 43.5 nM
